The source made the active and inactive calls. No cut-off for these calls is given here.
Legend:
HCT-116 [1] = assay: Cytotoxicity against human HCT116 cells after 72 hrs by MTT assay; type: functional, cell-based
HCT-116 [2] = assay: Induction of apoptosis in human HCT116 cells at 10 uM after 48 hrs; type: functional
In short: (§1)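 After 24 or 48 h of drug exposure, all cells were collected, combining trypsinised adherent cells with floating cells from the medium. Cells (1 × 10^6) were fixed in cold 70% ethanol overnight at −20 °C and stained with DAPI (10 µg/mL) for 30 min in the dark at RT. Under fluorescence microscopy, 300 cells per sample were scored, with condensed or fragmented nuclei counted as apoptotic.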

HCT-116 [3] = assay: Cell cycle arrest in human HCT116 cells assessed as accumulation at G2/M phase at 10 uM after 48 hrs; type: functional
In short: (§2)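 Cells seeded at 8 · 10^5 per 60 mm dish, allowed to settle 24 h (37 °C, 5% CO2), then exposed to the drug for 24 or 48 h. Adherent plus floating cells (5 · 10^5) were fixed in cold 70% ethanol at −20 °C overnight, treated with RNase A (100 µg/mL) and stained with propidium iodide (20 µg/mL) in Vindelov's solution for 30 min at RT. Flow cytometry used 488 nm excitation, FL-2 at 585 ± 21 nm, and histograms were modelled for G0/G1, S and G2/M fractions.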

HCT-116 [4] = assay: Cell cycle arrest in human HCT116 cells assessed as accumulation at S phase at 10 uM after 24 hrs; type: functional; in short: as §2
HeLa [5] = assay: Cell cycle arrest in human HeLa cells assessed as accumulation at S phase at 24 uM after 48 hrs; type: functional; in short: as §2
HeLa [6] = assay: Cell cycle arrest in human HeLa cells assessed as accumulation at G2/M phase at 24 uM after 48 hrs; type: functional; in short: as §2
HeLa [7] = assay: Antiproliferative activity against human HeLa cells assessed as decrease in total cell population at 24 uM after 24 hrs; type: functional; parameters: scale not given: the % may be the effect or the level left
In short: (§3)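 Cells seeded (8 · 10^5 per 60 mm dish), allowed to settle 24 h at 37 °C, 5% CO2, then treated with a single concentration for 24 or 48 h. Adherent and floating cells counted by Coulter counter. Total cell number given as % of untreated control; floating cells as % of total cell number.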

HeLa [8] = assay: Cytotoxicity against human HeLa cells after 48 hrs by MTT assay; type: functional, cell-based
HCT-116 [9] = assay: Cell cycle arrest in human HCT116 cells assessed as accumulation at G2/M phase at 10 uM after 24 hrs; type: functional; in short: as §2
HeLa [10] = assay: Cell cycle arrest in human HeLa cells assessed as accumulation at G0/G1 phase at 24 uM after 24 hrs; type: functional; in short: as §2
HeLa [11] = assay: Cell cycle arrest in human HeLa cells assessed as accumulation at S phase at 24 uM after 24 hrs; type: functional; in short: as §2
DNA [12] = assay: Binding affinity to calf thymus DNA at 4 uM by fluorescence spectrophotometric titration; type: nucleic-acid assay; conditions: Bos taurus
In short: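 ctDNA sonicated in TE buffer, concentration taken from A260 and given in base pairs. Compound (4 µM) in 0.01 M Tris, pH 7.4, 25 °C titrated with ctDNA (0–55 µM bp) until spectra stopped changing. Excitation 424 nm, slit widths 10 nm; binding constant derived from the change in emission.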

HCT-116 [13] = assay: Antiproliferative activity against human HCT116 cells assessed as increase of floating cells in total cell population at 10 uM after 48 hrs; type: functional; in short: as §3
HeLa [14] = assay: Cell cycle arrest in human HeLa cells assessed as accumulation at G2/M phase at 24 uM after 24 hrs; type: functional; in short: as §2
HCT-116 [15] = assay: Cytotoxicity against human HCT116 cells after 48 hrs by MTT assay; type: functional, cell-based; conditions: HCT-116, 48 h
HeLa [16] = assay: Antiproliferative activity against human HeLa cells assessed as increase of floating cells in total cell population at 24 uM after 24 hrs; type: functional; in short: as §3
DNA [17] = assay: Binding affinity to calf thymus DNA at 50 uM by circular dichroism spectrophotometric titration; type: nucleic-acid assay; conditions: Bos taurus
HCT-116 [18] = assay: Antiproliferative activity against human HCT116 cells assessed as increase of floating cells in total cell population at 10 uM after 24 hrs; type: functional; in short: as §3
HCT-116 [19] = assay: Cell cycle arrest in human HCT116 cells assessed as accumulation at S phase at 10 uM after 48 hrs; type: functional; in short: as §2
HCT-116 [20] = assay: Induction of apoptosis in human HCT116 cells at 10 uM after 24 hrs; type: functional; in short: as §1
HeLa [21] = assay: Induction of apoptosis in human HeLa cells at 24 uM after 48 hrs; type: functional; in short: as §1
HeLa [22] = assay: Cell cycle arrest in human HeLa cells assessed as accumulation at G0/G1 phase at 24 uM after 48 hrs; type: functional; in short: as §2
HCT-116 [23] = assay: Antiproliferative activity against human HCT116 cells assessed as decrease in total cell population at 10 uM after 48 hrs; type: functional; parameters: scale not given: the % may be the effect or the level left; in short: as §3
HeLa [24] = assay: Induction of apoptosis in human HeLa cells at 24 uM after 24 hrs; type: functional; in short: as §1
HCT-116 [25] = assay: Cell cycle arrest in human HCT116 cells assessed as accumulation at G0/G1 phase at 10 uM after 24 hrs; type: functional
In short: (§4)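 Adherent plus floating cells (5 · 10^5) collected 24 or 48 h after treatment, fixed in cold 70% ethanol at −20 °C overnight, washed in PBS. RNase A (100 µg/mL) and propidium iodide (20 µg/mL) in Vindelov's solution, 30 min at RT. Flow cytometry with 488 nm excitation, emission 585 ± 21 nm; % cells per cycle phase from DNA content histograms.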

HCT-116 [26] = assay: Cell cycle arrest in human HCT116 cells assessed as accumulation at G0/G1 phase at 10 uM after 48 hrs; type: functional; in short: as §4
HeLa [27] = assay: Cytotoxicity against human HeLa cells after 72 hrs by MTT assay; type: functional, cell-based
HCT-116 [28] = assay: Antiproliferative activity against human HCT116 cells assessed as decrease in total cell population at 10 uM after 24 hrs; type: functional; parameters: scale not given: the % may be the effect or the level left; in short: as §3

Structure (SMILES): CC(C)C1=Cc2ccc3c(c2C(=O)C1=O)CCCC3(C)C [MILTIRONE]
- Activity (HCT-116 [1]): 12.39 µM

Structure (SMILES): CCCNC(=O)Nc1ccc2cc3ccc(NC(=O)NCCC)cc3nc2c1.Cl
- Activity (HCT-116 [2]): 2.89%
- Activity (HCT-116 [3]): 15.11%
- IC50 (HCT-116 [1]; Homo sapiens, HCT-116, 72 h): 61.5 µM
- Activity (HCT-116 [4]): 35.8%
- Activity (HeLa [5]): 17.12%
- Activity (HeLa [6]): 10.06%
- Activity (HeLa [7]): 91.36%
- Activity (HeLa [7]; in the assay text read “after 48 hrs” for “after 24 hrs”): 89.95%
- IC50 (HeLa [8]): 23.9 µM
- Activity (HCT-116 [9]): 19.14%
- Activity (HeLa [10]): 62.48%
- Activity (HeLa [11]): 24.12%
- K (DNA [12]): 3.8 ×10⁵ /M
- Activity (HCT-116 [13]): 4.34%
- Activity (HeLa [14]): 13.4%
- IC50 (HCT-116 [15]): 10.3 µM
- Activity (HeLa [16]): 3.84%
- Activity (DNA [17]): Active
- Activity (HCT-116 [18]): 5.48%
- Activity (HCT-116 [19]): 27.16%
- Activity (HCT-116 [20]): 2.22%
- Activity (HeLa [21]): 1%
- Activity (HeLa [22]): 72.81%
- Activity (HCT-116 [23]): 71.3%
- Activity (HeLa [24]): 0.89%
- Activity (HCT-116 [25]): 45.07%
- Activity (HCT-116 [26]): 57.74%
- IC50 (HeLa [27]): 29.3 µM
- Activity (HCT-116 [28]): 86.16%

— ChEMBL document CHEMBL1157145, “Cytotoxic activity of proflavine diureas: synthesis, antitumor, evaluation and DNA binding properties of 1',1''-(acridin-3,6-diyl)-3',3''-dialkyldiureas” (Bioorg Med Chem, 2008)
